Measured values reported in ChEMBL document CHEMBL4513216, “Probing the Open Global Health Chemical Diversity Library for Multistage-Active Starting Points for Next-Generation Antimalarials” (ACS Infect Dis, 2020).

Experiment: Toxicity liver stage against HepG2, at 10uM
Assay type: cell-based
Parameters: test concentration 10 uM, cell line HepG2-A16-CD81EGFP
Settings: human, HepG2-A16-CD81EGFP cells; read-out: INHIBITION
In short: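 Uninfected HepG2-A16-CD81EGFP cells, 3 × 10^3 per well, 1536-well, plated on prespotted compound at 10 μM final, parasite-free screening media added to match infected plates; puromycin 10 μM positive, DMSO 0.5% negative; run in parallel with 48 h PbLuc assay at 37 °C, 5% CO2; viability by CellTiter-Glo luminescence, normalized to controls.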

CCOC(=O)Cn1ccc(O)c(Cc2ccc(Cl)cc2Cl)c1=O
cytotoxicity at 10 µM: 4.19%

COc1ccc2oc(C(C)NC(=O)NC3CCN(C)CC3)c(C)c2c1 (configuration not stated)
cytotoxicity at 10 µM: 2.62%

CS(=O)(=O)N1CCCC12CCCN(c1nccs1)C2 (configuration not stated)
cytotoxicity at 10 µM: 4.92%

Cc1noc([C@]23COC[C@H]2CN(S(=O)(=O)C2CC2)C3)n1
cytotoxicity at 10 µM: 8.1%

COCCNC(=O)Cn1c(-c2ccc(Cl)cc2)nc(C)c(CCO)c1=O
cytotoxicity at 10 µM: -13.1%

CCc1cnc2c(c1NCc1ccncc1)c(=O)n(C)c(=O)n2C
cytotoxicity at 10 µM: -12.1%

Cc1ccc(N2CCN(C(=O)COc3ccccc3)CC2)nn1
cytotoxicity at 10 µM: -14.6%

COCC1CN(Cc2cc(C)on2)Cc2cn(C)nc21 (configuration not stated)
cytotoxicity at 10 µM: -6.07%

O=c1c2c(ncn1CCCO)nc1n2CCC1
cytotoxicity at 10 µM: -3.89%

CC1(C)CC(=O)N(CC(=O)Nc2ccon2)c2ccccc21
cytotoxicity at 10 µM: -3.43%

COCC(=O)N1CCCC1(C(=O)N(C)C)c1cnccn1 (configuration not stated)
cytotoxicity at 10 µM: 3.96%

COCCC(=O)NCCc1nc(N(C)C)ncc1-c1ccncc1
cytotoxicity at 10 µM: 1.68%

COc1ccc(CN(C)[C@@H]2CN(S(=O)(=O)C(C)C)C[C@H]2O)cc1
cytotoxicity at 10 µM: 0.465%

COc1ccc2c(c1)C(=O)NC1(CC2)CCN(Cc2cccnc2)C1 (configuration not stated)
cytotoxicity at 10 µM: 0.295%

COc1ccc(F)cc1Cn1nc(C(N)=O)ccc1=O
cytotoxicity at 10 µM: -2.52%

CC(C)Cn1ccnc1CNC(=O)NC(C)(C)c1nccs1
cytotoxicity at 10 µM: -5.66%

Cc1noc(C(C)Nc2ccc3oc(C)nc3c2)n1 (configuration not stated)
cytotoxicity at 10 µM: 1.81%

COC(=O)c1ccc2c(c1)CCCN2S(=O)(=O)c1cn(C)c(C)n1
cytotoxicity at 10 µM: 3.94%

Cc1cc(NC(=O)NCc2ccncc2)ccc1OC(C)C
cytotoxicity at 10 µM: -8.36%

Cc1oc(CNC(=O)Cc2ccc3ccccc3c2)cc1C(=O)O
cytotoxicity at 10 µM: 3.63%

CC(C#N)(NC(=O)c1ccc(C#N)cc1)C1CC1 (configuration not stated)
cytotoxicity at 10 µM: -3.67%

Cn1c(NCCN2CCCCCC2)c(C#N)c(=O)n(C)c1=O
cytotoxicity at 10 µM: 0.0687%

CCc1ncc2c(n1)CN(Cc1cccc3c1OCCO3)CC2
cytotoxicity at 10 µM: -8.42%

Cc1ccc(NS(=O)(=O)c2c[nH]c3ncccc23)nc1
cytotoxicity at 10 µM: 6.43%

Cc1cc(NS(=O)(=O)c2c[nH]c3ncccc23)no1
cytotoxicity at 10 µM: -1.69%

CN(C(=O)[C@H]1CSCN1C(=O)OC(C)(C)C)C1CC1
cytotoxicity at 10 µM: 15.4%

Cc1cn2c(n1)CCC(NC(=O)CCOc1ccccc1F)C2 (configuration not stated)
cytotoxicity at 10 µM: 5.27%

Cc1nc(C)n(CC2CCCN(Cc3nnc(C4CC4)o3)C2)n1 (configuration not stated)
cytotoxicity at 10 µM: -12.9%

COc1ccccc1C(=O)N1CCCC1c1nncn1CC(C)C (configuration not stated)
cytotoxicity at 10 µM: -2.96%

Cc1oc2nc[nH]c(=O)c2c1C(=O)N1CCCC(n2cccn2)C1 (configuration not stated)
cytotoxicity at 10 µM: -0.513%

O=C(C1CCCOC1)N1CCCCc2ccccc21 (configuration not stated)
cytotoxicity at 10 µM: -5.51%

CCC(CC)(CNC(=O)NC1CCCC1(C)C)S(C)(=O)=O (configuration not stated)
cytotoxicity at 10 µM: 9.18%

COCCN1CCC(NCc2c(C(C)C)nn(C)c2N(C)C)CC1
cytotoxicity at 10 µM: 11.6%

NC(=O)N1CCCN(CCc2nc(-c3cccc(Cl)c3)no2)CC1
cytotoxicity at 10 µM: 14.8%

CS(=O)(=O)c1nnc(NC(=O)CCc2cccs2)[nH]1
cytotoxicity at 10 µM: 8.91%

Cc1cnn(Cc2cc(F)ccc2F)c1NC(=O)C1COCCO1 (configuration not stated)
cytotoxicity at 10 µM: 21.5%

CN(C)C(=O)CN(C)C(=O)c1cnc(Cc2ccc(F)cc2)s1
cytotoxicity at 10 µM: 8.66%

COc1cccc(CN(C)C(=O)Nc2ccc3c(c2)OCCO3)c1
cytotoxicity at 10 µM: -0.627%

Cc1csc(N2CCN(Cc3ccccn3)CC2C)n1 (configuration not stated)
cytotoxicity at 10 µM: -8.84%

Cc1cc(C)n(CC2CCCN2C(=O)c2ccc3[nH]nnc3c2)n1 (configuration not stated)
cytotoxicity at 10 µM: -13.1%

Cc1nc2c(c(N(C)C)n1)CCN(C(=O)c1ccc(N)nc1)C2
cytotoxicity at 10 µM: -8.26%

Cc1ccccc1C(C(=O)N(Cc1cnn(C)c1)CC(C)C)N(C)C (configuration not stated)
cytotoxicity at 10 µM: 2.66%

CC(C)(CN1C[C@H](Nc2ncccn2)[C@@H](C2CC2)C1)N1CCOCC1
cytotoxicity at 10 µM: 5.41%

CCC[C@H]1CN(C(=O)c2ccc3[nH]c(CO)nc3c2)C[C@@H]1N
cytotoxicity at 10 µM: 3.96%

O=C(c1ccoc1)N1CCCN(C(=O)c2ccc(C3CCCN3)s2)CC1 (configuration not stated)
cytotoxicity at 10 µM: 1.27%

CC(Nc1ncnc2c1CCNCC2)c1nc2c(s1)CCCC2 (configuration not stated)
cytotoxicity at 10 µM: 1.28%

O=C(NC[C@@H]1CCCO1)c1ccc(S(=O)(=O)N[C@@H]2CCNC2)cc1
cytotoxicity at 10 µM: -42.2%

Cc1nc2c(c(=O)n1C)CN(C(=O)C1CCCN(CC(N)=O)C1)C2 (configuration not stated)
cytotoxicity at 10 µM: -6%

Cc1ncsc1CCN(C)C(=O)c1ncccc1O
cytotoxicity at 10 µM: -5.43%

O=C(CCCc1cn[nH]c1)N1C[C@@H](CN2CCOCC2)[C@@H](CO)C1
cytotoxicity at 10 µM: -15.8%

Cc1ccc(-n2ncc(C(=O)N3CCCC3c3cnn(C)c3)c2C)cc1 (configuration not stated)
cytotoxicity at 10 µM: -7.79%

CC(C)CC(=O)NS(=O)(=O)c1ccc(C#N)cc1C(F)(F)F
cytotoxicity at 10 µM: -8.64%

CC(C(=O)Nc1ccc(N2CCCCC2)nc1)n1ccnc1 (configuration not stated)
cytotoxicity at 10 µM: -29.8%

CN(C)c1ccc(C(=O)N2CCN(c3cnccn3)CC2)cn1
cytotoxicity at 10 µM: -4.98%

O=C(NCCNc1ncccn1)C1CC(=O)N(Cc2ccco2)C1 (configuration not stated)
cytotoxicity at 10 µM: -8.78%

O=C(NCCCn1nc2ccccn2c1=O)Nc1ccccc1
cytotoxicity at 10 µM: -13.6%

Cn1nc2c(cc1=O)CN(Cc1coc(-c3ccccc3)n1)CC2
cytotoxicity at 10 µM: -4.5%

CC(C)n1cnnc1C1CCCN(C(=O)COCc2ccccc2)C1 (configuration not stated)
cytotoxicity at 10 µM: -20.3%

C1CC(c2noc(C3CC3)n2)N(Cc2nc(C3CC3)no2)C1 (configuration not stated)
cytotoxicity at 10 µM: -12.8%

Cc1nn(C)c(C)c1C1COCCN1C(=O)c1cnc(N)c(Cl)c1 (configuration not stated)
cytotoxicity at 10 µM: -8.21%

Nc1cc2c(nn1)CCN(C(=O)CC1CCCC1)C2
cytotoxicity at 10 µM: -6.31%

CC(NC(=O)c1cccs1)C(=O)NCc1cccnc1N1CCCCC1 (configuration not stated)
cytotoxicity at 10 µM: -8.57%

c1ccc(CN2CCCn3nnc(Cn4cccc4)c3C2)nc1
cytotoxicity at 10 µM: 8.37%

CC(C)NC(=O)[C@@H]1CCO[C@@H]2CCN(c3ncccn3)C[C@@H]21
cytotoxicity at 10 µM: 7.92%

c1csc(CN2CCc3onc(Cn4cccc4)c3C2)c1
cytotoxicity at 10 µM: 6.59%

COc1cccc(CN2CCc3nc(C(N)=O)sc3CC2)c1
cytotoxicity at 10 µM: -3.79%

CC1c2ncc(Cn3cncn3)n2CCN1C1CCOCC1 (configuration not stated)
cytotoxicity at 10 µM: 4.28%

COCCN1CCO[C@@H]2CN(Cc3ccccc3OC)C[C@@H]2C1
cytotoxicity at 10 µM: -2.48%

O=C(O)CN1CCC(C(F)(F)F)CC1
cytotoxicity at 10 µM: 17.2%

CN(C)C(=O)N1CC[C@H]2[C@H]1CCN2c1nncs1
cytotoxicity at 10 µM: -1.19%

CCN1CCOCC12CCN(c1ccc(C#N)cc1)CC2
cytotoxicity at 10 µM: -6.93%

O=S(=O)(c1ccc(F)cc1)N1CC[C@H]2[C@H]1CCN2c1ncccn1
cytotoxicity at 10 µM: -2.85%

Cc1cnc(N2CCN(C)c3ncccc3C2)nc1
cytotoxicity at 10 µM: -5.86%

O=C(c1c[nH]cn1)N1CCC(F)(F)C2(CCN(c3ncccn3)C2)C1 (configuration not stated)
cytotoxicity at 10 µM: 9.76%

O=C(c1ccco1)N1CCCC2(CN(Cc3cccs3)CCO2)C1 (configuration not stated)
cytotoxicity at 10 µM: -2.3%

CNC(=O)CNC1CC2(CCN(c3ncccn3)CC2)c2ccccc21 (configuration not stated)
cytotoxicity at 10 µM: 4.68%

CCOCC(=O)N1Cc2[nH]nc(COCC3CC3)c2C1
cytotoxicity at 10 µM: 9.29%

O=C1CCCC2=C1C(c1ccccc1Cl)C1C(=O)NN=C1N2 (configuration not stated)
cytotoxicity at 10 µM: -11.6%

CCCc1cc(N2CCC(NC3CCC(O)CC3)CC2)nc(C)n1 (configuration not stated)
cytotoxicity at 10 µM: -4.35%

CC(C)c1cc(C(=O)N2C[C@@H]3CC[C@H]2CN(Cc2cccnc2)C3)no1
cytotoxicity at 10 µM: 2.55%

COc1cc(N2C[C@H]3CC[C@@H](C2)N(CC2CCC2)C3=O)ncn1
cytotoxicity at 10 µM: -1.15%

CC(C)CN1C[C@@H]2C[C@H](C(=O)Nc3cccnc3)[C@H](C1)O2
cytotoxicity at 10 µM: 7.8%
